From PubChem
Yeast lifespan up: extends the lifespan of yeast; S. cerevisiae growth with nicotinamide, OD615; deaD strain in restrictive glucose medium; inhibition of the nicotinamide effect, % at 10 µM; 130,000 tested, 0.68% active; AID 775;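 active means inhibition above a set limit, placed 3 SD over the median of all compounds, cut at about 26% in these data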;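 further: 0% = nicotinamide-treated wells and 100% = cells grown without nicotinamide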
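System: DeaD-strain S. cerevisiae / Buffer or medium: CSMM-D, restrictive glucose (dextrose) synthetic minimal medium / Probe or stimulus: nicotinamide, 1.5 mM, co-present with compound / Compound: one concentration, 10 µM, DMSO 0.25% / Incubation: 48 h compound exposure at 30 °C, humidified / Technique: optical density (absorbance) at 615 nm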
Measles CPE: protection of cells from measles virus; Measles virus-infected cells, CPE protection, absorbance; AID 841; 140,000 tested, 1.5% active; protection (pct of control), % at 4 µM; in the data active means protection mostly above about 24%, no sharp cut-off; inactive means mostly below about 26%
RAM network inh: inhibitors of the yeast RAM network; 190,000 tested, 1.8% active; S. cerevisiae dse1pr::URA3 reporter, 5-FOA growth OD615, 2 d; analog-sensitive cbk1-as2 kinase mutant strain; inhibition, % at 50 µM;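 active means inhibition above a set limit, 3 SD over mean compound inhibition, cut at about 8.4% in these data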;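 further: 0% = DMSO-only wells with no growth and 100% = 10 µM 1-NA-PP1 full growth; inhibition rescues growth on 5-FOA so higher OD means more RAM inhibition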
Yeast growth inh: reduces growth of yeast BB579 in restrictive medium; S. cerevisiae BB579 growth, OD615, 48 h; inhibition, % at 10 µM; 140,000 tested, 0.51% active; AID 804;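 active means inhibition above a set limit, 3 SD over the mean compound inhibition, cut at about 44% in these data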
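Detection: OD615 turbidity measurement; Material: Saccharomyces cerevisiae DeaD strain BB579, replicative lifespan model yeast; Timing: 48 h exposure, 30 °C; Doses: single 10 µM dose; Medium: CSMM-D restrictive synthetic medium containing dextrose (glucose); Controls: amphotericin B at 10 µg/mL as positive control.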
* = called active by the depositor; x = no result shown. Rows were chosen to be rich in hits. Some 3.8% of all compounds tested hit in one or more screens of this group.

SMILES	Yeast lifespan up	Measles CPE	RAM network inh	Yeast growth inh
Cc1ccc(NC(=O)CCn2nc([N+](=O)[O-])cc2C)nc1	27.1*	5.7	-0.3	-11.8
CN(C)c1ccc(/C=C/c2ccc3ccccc3[n+]2C)cc1	2.1	3.7	1.8	65.8*
CCOC(=O)CC(NC(=O)CCc1c(C)nc2ncnn2c1C)c1ccc(OC(C)C)cc1 (stereo not drawn)	x	x	-0.9	x
Cc1cc(C)cc(NC(=O)CSc2nnc(-c3ccccc3Br)o2)c1	-0.6	11.3	10.8*	-30.7
O=C(O)CCCN=Cc1c(O)c2ccccc2oc1=O	x	x	2.3	x
COc1ccc2c(c1)-c1nc(/N=C/c3c(O)ccc4ccccc34)sc1CC2	30.3*	10.7	0.8	-55.5
CC(/C=C1\SC(=O)N(CCCC(=O)O)C1=O)=C\c1ccccc1	29.2*	26.9	1.4	-17.6
NC(=O)NC(CC(=O)OCC(=O)NC(=O)NCc1ccco1)c1ccc(Cl)cc1 (stereo not drawn)	-9.1	1.7	1.2	-40.6
c1cc2c(cnc3cscc32)s1	-4.4	33.8*	0.1	-6.8
COc1ccc(/C=N/OCC(=O)N2CC3(C)CC2CC(C)(C)C3)cc1OC (stereo not drawn)	-7.4	43.5*	-1.5	-48.2
O=C1NC2(CCCCC2)N=C1c1ccc(Br)cc1	-13.0	64.5*	2.9	-33.9
COc1ccc(CCNC(=O)C2CC2)cc1OC	-20.1	46.3*	1.6	-29.7
CCC(=O)OCCNc1cc(Sc2nc3ccccc3s2)c2nonc2c1[N+](=O)[O-]	32.3*	4.7	2.7	-30.1
Cc1ccc(C)c(NC(=S)NCCSc2ccc(Cl)cc2)c1	-4.2	6.8	8.0	41.5
CS(=O)(=O)N(Cc1ccccc1)c1ccc(C(=O)NCc2ccccc2)cc1	-7.1	43.9*	6.7	-12.7
CSc1ccccc1NC(=O)CN1CCN(Cc2ccccc2)CC1	x	x	0.2	x
CCOC(=O)c1cc2c(ccn2C)n1Cc1ccc(Cl)cc1	x	x	1.4	x
CCOc1cc(NC(=O)c2cnccn2)c(OCC)cc1NC(=O)c1cccc(F)c1	x	x	0.7	x
Cn1c(N)c(C(=O)COC(=O)CCCOc2ccc(Cl)cc2Cl)c(=O)n(C)c1=O	x	x	6.5	x
CN1CCN(C(=O)c2ccccc2Nc2ccc(SC(F)F)cc2)CC1	x	x	1.0	x
COC(=O)c1ccccc1NC(=S)NC(=O)c1ccc2ccccc2c1	0.0	3.8	1.2	-2.7
O=C(c1c[nH]c(C(=O)C(Cl)(Cl)Cl)c1)c1ccccc1Cl	90.2*	6.3	-0.9	67.3*
CCOc1ccccc1NC(=O)CCC(=O)O	-1.3	17.3	-0.8	-18.6
COc1ccc(C)cc1NC(=O)C(OC(=O)c1cc(C)oc1C)c1ccccc1 (stereo not drawn)	4.5	4.1	11.3*	-12.5
O=C(O)CCc1ccc(-c2cccs2)n1CCc1ccccc1	x	x	9.5*	x
SMILES	Yeast lifespan up	Measles CPE	RAM network inh	Yeast growth inh
CC(C)(C)c1ccc(OCC(=O)Nc2ccc3c4c(cccc24)C(=O)NC3=O)cc1	x	x	1.0	x
C=CCNC(=S)NNC(=O)c1ccncc1	x	x	2.1	x
CCN(CC)c1ccc(NC(=O)C2=CCN(S(=O)(=O)c3ccc(F)cc3)CC2)c(C)c1	-1.8	10.6	1.4	-23.2
COc1ccc(/C=C/C(=O)c2cc3c(cc2N)OCO3)cc1	x	x	0.8	x
CC(Sc1nnc(Cn2c(=O)sc3ccccc32)n1C)c1ccccc1 (stereo not drawn)	-0.6	51.4*	0.2	-45.2
O=C(COC(=O)c1ccc(O)cc1)NCC1CCCO1 (stereo not drawn)	x	x	2.7	x
Cc1ccc(Sc2ncccc2COC(=O)Nc2c(C)cccc2C)cc1	-15.9	7.8	1.6	-54.6
CN(C)S(=O)(=O)c1cccc(NC(=S)NN=C(Cc2ccccc2)Cc2ccccc2)c1	-3.4	5.6	10.4*	-8.4
N#Cc1cc(Br)ccc1N=C1CCCN1c1ccccc1	-2.6	5.9	-0.3	-18.2
COCCNc1nnc(SCC(=O)c2ccc3c(c2)OCO3)s1	-4.9	28.9	3.0	18.6
O=C(COC(=O)c1cccc(S(=O)(=O)N2CCCC2)c1)NCc1ccccc1	x	x	0.5	x
Cc1ccc(S(=O)(=O)N2CCCCC2)cc1NC(=O)COC(=O)Cc1cccc(C(F)(F)F)c1	8.0	5.7	9.2*	-47.1
COc1cc(NC(=O)Cn2c(=O)n(CC3CCCO3)c(=O)c3ccccc32)cc(OC)c1 (stereo not drawn)	x	x	10*	x
COc1ccc(-c2nnn(CC(=O)c3ccc4c(c3)OCCO4)n2)cc1OC	x	27.0*	6.0	-10.6
Cc1nc(-c2cccnc2)sc1C(=O)Nc1ccc(Cl)cc1	-6.1	33.0*	7.7	-5.0
CSc1ccccc1NC(=O)Cn1c(-c2cscn2)nc2ccccc21	-9.8	96.2*	1.9	-82.4
COC(=O)c1ccccc1NC(=O)COC(=O)c1ccccc1N=Nc1ccc(N(C)C)cc1	-1.6	6.1	5.2	-52.9
COc1ccc(C(=O)NCC(=O)OCC(=O)c2cc(OC)c(OC)c(OC)c2)cc1OC	1.9	43.8*	0.4	-22.6
CCOC(=O)Cc1csc(NC(=O)NC2(C(F)(F)F)Oc3ccc(Cl)cc3O2)n1 (stereo not drawn)	-0.3	7.6	3.0	-81.2
Cc1ccc(-c2nc3ccccc3c(=O)n2NC(=S)N(C)C)cc1	8.2	7.1	0.4	-10.1
Cc1ccccc1C(=O)NC1CCN(CC(=O)Nc2c(C)cccc2C)CC1	x	38.8*	-0.8	-26.4
Nc1c(C(=O)Nc2ccccc2)sc2nc(-c3ccco3)ccc12	-18.2	10.1	10.5*	-10.6
COc1cc(NC(=O)c2ccc(S(=O)(=O)N(C)C)cc2)cc(OC)c1OC	-11.5	3.0	1.5	-11.1
COCc1cc(C)nc(SCC(=O)Oc2ccc(Cl)cc2)c1C#N	x	x	3.0	x
COc1cc(OC)cc(-c2nnc(SCC(=O)Nc3cccc(C(=O)O)c3)s2)c1	x	x	2.3	x
SMILES	Yeast lifespan up	Measles CPE	RAM network inh	Yeast growth inh
O=C(Nc1cnn(Cc2ccccc2)c1)NC12CC3CC(CC(C3)C1)C2	-9.3	23.1*	1.9	16.8
CCCCN(CC)CCNC(=O)c1nn(-c2ccc(OC)cc2)c(=O)c2c1c1ccccc1n2C	x	x	1.9	x
Cc1cccc(C(=O)NCc2nnc(SCC(=O)NC(C)c3ccccc3)n2C)c1 (stereo not drawn)	-5.8	7.2	-0.9	0.8
O=C(Nc1ccccc1)C1=C[C@@H](c2ccc(C(F)(F)F)cc2)C[C@@H](OCc2ccc(CO)cc2)O1	x	x	9.7*	x
Cc1cc(=O)[nH]c(-n2nc(C)c(Oc3ccccc3O)c2C)n1	-2.9	2.7	0.0	-54.3
CC(C)(C)c1ccc(OCc2nc(-c3ccccn3)no2)c(Br)c1	-6.6	16.2	4.3	-7.6
Cc1nnc(Sc2nc3ccccc3o2)c2ccccc12	-7.3	26.4*	-0.6	0.9
CCOc1ccccc1OCCCCCc1c(C)n[nH]c1C	-7.3	27.2	-0.6	-18.5
c1ccc(C2=NNC(=NCc3ccc4c(c3)OCO4)SC2)cc1	-2.6	4.9	9.0*	-31.1
O=C(Cc1c(F)cccc1Cl)NCCCn1ccnc1	-8.2	44.8*	0.0	-6.5
COC(=O)c1cc(Br)c(=O)n(Cc2ccncc2)c1	0.3	25.0	0.9	-29.5
NC(=O)c1cc(C(=O)c2ccc(Cl)cc2Cl)c[nH]1	x	x	-0.7	x
CCOc1ccc(-c2cn(-c3cccc(SC)c3)c(=O)[nH]2)cc1	-1.9	12.0	3.7	-21.6
CCCCCCCCCCCCCCCC(O)C(N)CO (stereo not drawn)	-10.2	0.4	-1.2	99.9*
